Data: ChEMBL document CHEMBL1140233, “Synthesis and preliminary biological evaluation of novel pyrazolo[1,5-a]pyrazin-4(5H)-one derivatives as potential agents against A549 lung cancer cells” (Bioorg Med Chem, 2008)
The source made the active and inactive calls. The rule behind the calls is not given here.

Assays:
[1] = test system: A549; test: Growth inhibition of human A549 cells after 48 hrs by MTT assay; assay type: functional, cell-based; conditions: A549, 48 h
Procedure, shortened: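 A549 cells kept in RPMI 1640 with 10% (v/v) bovine calf serum and 80 U/ml gentamicin at 37 °C, 5% CO2, and seeded in 96-well plates at 6250/cm². They were exposed to compound at 8, 16, 32 and 64 µM for 12, 24 or 48 h. Viability was read by MTT absorbance at 570 nm and expressed as percent of untreated control (n = 3).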

[2] = test system: A549; test: Induction of necrosis in human A549 cells at 64 uM after 48 hrs by LDH assay; assay type: functional, cell-based
Procedure, shortened: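 A549 cells cultured in RPMI 1640 with 10% bovine calf serum were exposed to compound at 64 µM for 48 h. LDH released into the culture medium was measured by absorbance at 340 nm on a UV–vis spectrometer and compared with untreated control cells.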

[3] = test system: A549; test: Viability of human A549 cells at 32 uM after 48 hrs by MTT assay relative to control; conditions: A549, 48 h
[4] = test system: A549; test: Viability of human A549 cells at 32 uM after 24 hrs by MTT assay relative to control; conditions: A549, 24 h
[5] = test system: A549; test: Induction of apoptosis in human A549 cells assessed as DNA fragmentation at 32 uM after 48 hrs by acridine orange staining; assay type: functional, cell-based
Procedure, shortened: (§1)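 A549 cells in RPMI 1640 with 10% bovine calf serum were treated with compound at 16 or 32 µM for 24 or 48 h. They were then stained with acridine orange for 1 min at room temperature and imaged by fluorescence microscopy. Nuclear DNA fragmentation, chromatin condensation and the volume of the acidic compartment were scored by eye (n = 4).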

[6] = test system: A549; test: Induction of apoptosis in human A549 cells assessed as DNA fragmentation at 32 uM after 24 hrs by acridine orange staining; assay type: functional, cell-based; procedure, shortened: as §1
[7] = test system: A549; test: Induction of autophagy in human A549 cells assessed as volume of cellular acidic compartment at 32 uM by acridine orange staining; assay type: functional, cell-based; procedure, shortened: as §1
[8] = test system: A549; test: Induction of apoptosis in human A549 cells assessed as DNA fragmentation at 16 uM after 48 hrs by acridine orange staining; assay type: functional, cell-based; procedure, shortened: as §1
[9] = test system: A549; test: Viability of human A549 cells at 32 uM after 12 hrs by MTT assay relative to control; conditions: A549, 12 h
[10] = test system: A549; test: Induction of apoptosis in human A549 cells assessed as DNA fragmentation at 16 uM after 24 hrs by acridine orange staining; assay type: functional, cell-based; procedure, shortened: as §1
[11] = test system: A549; test: Viability of human A549 cells at 64 uM after 48 hrs by MTT assay relative to control; conditions: A549, 48 h

Row | Structure (SMILES) | IC50 [1] | Activity [2] | also measured
1 | CC(C)(C)c1ccc(CN2CCn3nc(-c4ccccc4)cc3C2=O)cc1 | > 64 µM | – | –
2 | O=C1c2cc(-c3ccc(Cl)cc3)nn2CCN1Cc1ccc(Cl)nc1 | 39.5 µM | inactive | –
3 | O=C1c2cc(-c3ccccc3)nn2CCN1Cc1ccc(Cl)nc1 | > 64 µM | – | –
4 | COc1ccc(CCN2CCn3nc(-c4ccccc4)cc3C2=O)cc1OC | 31.5 µM | inactive | –
5 | O=C1c2cc(-c3ccc(Cl)cc3)nn2CCN1Cc1ccccc1 | 22.3 µM | inactive | viability at 32 µM [3]: 39.2%; viability at 32 µM [4]: 73.6%; Activity [5]: inactive; Activity [6]: inactive; Activity [7]: Active; Activity [8]: inactive; viability at 32 µM [9]: 78.7%; Activity [10]: inactive; viability at 64 µM [11]: 26.5%
6 | CC(C)(C)c1ccc(CN2CCn3nc(-c4ccc(Cl)cc4)cc3C2=O)cc1 | > 64 µM | – | –
7 | O=C1c2cc(-c3ccccc3)nn2CCN1Cc1ccccc1 | > 64 µM | – | –
8 | CC(C)N1CCn2nc(-c3ccccc3)cc2C1=O | > 64 µM | – | –

More lines, main results first:

Row | IC50 [1] | Structure (SMILES) | Activity [2] | also measured
9 | 62.5 µM | CCCCN1CCn2nc(-c3ccc(OC)cc3)cc2C1=O | – | –
10 | 50.2 µM | COc1ccc(-c2cc3n(n2)CCN(Cc2ccc(C(C)(C)C)cc2)C3=O)cc1 | inactive | –
11 | > 64 µM | CCCCN1CCn2nc(-c3ccccc3)cc2C1=O | – | –
12 | > 64 µM | COc1ccc(-c2cc3n(n2)CCN(Cc2ccccc2)C3=O)cc1 | – | –
13 | > 64 µM | COc1ccc(-c2cc3n(n2)CCN(CCc2ccc(OC)c(OC)c2)C3=O)cc1 | – | –
14 | 29.8 µM | CCCCN1CCn2nc(-c3ccc(Cl)cc3)cc2C1=O | inactive | –
15 | > 64 µM | COc1ccc(-c2cc3n(n2)CCN(C(C)C)C3=O)cc1 | – | –
16 | > 64 µM | COc1ccc(CCN2CCn3nc(-c4ccc(Cl)cc4)cc3C2=O)cc1OC | – | –
17 | > 64 µM | COc1ccc(-c2cc3n(n2)CCN(Cc2ccc(Cl)nc2)C3=O)cc1 | – | –
18 | 31 µM | CC(C)N1CCn2nc(-c3ccc(Cl)cc3)cc2C1=O | inactive | viability at 32 µM [3]: 50%; viability at 32 µM [4]: 75.7%; viability at 32 µM [9]: 81.4%; viability at 64 µM [11]: 34.6%
